Reference: ChEMBL document CHEMBL3228039, “Synthesis and evaluation of the antiovulatory activity of a variety of melatonin analogues” (J Med Chem, 1979)
Blank lines part the entries; values can stand above or below the molecule they belong to. Activity calls are given as the source filed them. The rule behind the calls is not given here.

How the values were obtained:
[1] = Half life in rat plasma after 2 hrs; type: ADME, cell-free
[2] = Half life in rat plasma after 30 mins; type: ADME, cell-free
[3] = Half life in serum (unknown origin) after first 2 hrs post iv dose; type: ADME, organism-based
[4] = test system: Rattus norvegicus; assay: Antiovulatory activity in Sprague-Dawley rat assessed as blockage of luteinizing hormone surge by measuring reduction in ovulation at 8 mg/kg, po by microscopic analysis; type: functional, organism-based; design: dose 8 mg/kg
Summary of the method: (§1)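 Female rats (270-300 g) with at least two consecutive 4-day estrus cycles, tracked by daily vaginal smears, were used on the day of proestrus. A single dose was given at 1200 h, either iv in 50% Me2SO or orally in PEG 400. Controls received vehicle only. Rats were killed on the day of estrus, and oviducts were examined microscopically for ova. Absence of ova was scored as ovulation blocked.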

[5] = test system: Rattus norvegicus; assay: Antiovulatory activity in Sprague-Dawley rat assessed as blockage of luteinizing hormone surge by measuring reduction in ovulation at 8 mg/kg, iv by microscopic analysis; type: functional, organism-based; design: dose 8 mg/kg; summary of the method: as §1
[6] = test system: Rattus norvegicus; assay: Antiovulatory activity in Sprague-Dawley rat assessed as blockage of luteinizing hormone surge by measuring reduction in ovulation at 4 mg/kg, po by microscopic analysis; type: functional, organism-based; design: dose 4 mg/kg; summary of the method: as §1
[7] = test system: Rattus norvegicus; assay: Antiovulatory activity in Sprague-Dawley rat assessed as blockage of luteinizing hormone surge by measuring reduction in ovulation at 4 mg/kg, iv by microscopic analysis; type: functional, organism-based; design: dose 4 mg/kg; summary of the method: as §1
[8] = test system: Rattus norvegicus; assay: Antiovulatory activity in Sprague-Dawley rat assessed as blockage of luteinizing hormone surge by measuring reduction in ovulation at 5 mg/kg, po by microscopic analysis; type: functional, organism-based; design: dose 5 mg/kg; summary of the method: as §1
[9] = species on record: Xenopus laevis; assay: Melatonin-like activity in tadpole by blanching test; type: functional, organism-based

- half-life [1]: 12 min
- half-life [2]: 15 min
- half-life [3]: > 12 min
Structure (SMILES): COc1ccc2[nH]cc(CCNC(C)=O)c2c1 [MELATONIN]

Structure (SMILES): CCOc1ccc2[nH]cc(CCNC(C)=O)c2c1
- Activity [4]: Active

Structure (SMILES): CC(=O)NCCc1c[nH]c2ccc(O)cc12
- Activity [5]: Active
- Activity [4]: Active

Structure (SMILES): COc1cc2c(CCNC(C)=O)c[nH]c2cc1C
- Activity [4]: Active

Structure (SMILES): CCC(=O)NCCc1c[nH]c2cc(Cl)c(OC)cc12
- Activity [6]: inactive

Structure (SMILES): CC(=O)NCCc1c[nH]c2ccc(OC(C)=O)cc12
- Activity [5]: Active
- Activity [4]: Active

Structure (SMILES): CC(=O)NCCc1c[nH]c2ccc(OC3CCCC3)cc12
- Activity [4]: Active

Structure (SMILES): COc1ccc2c(c1)c(CCNC(C)=O)cn2C
- Activity [4]: Active

- half-life [3]: 27 min
Structure (SMILES): COc1cc2c(CCNC(C)=O)c[nH]c2cc1Cl
- Activity [7]: inactive
- Activity [8]: inactive
- Activity [9]: Active

Structure (SMILES): COc1cc2c(CCNC(=O)C34CC5CC(CC(C5)C3)C4)c[nH]c2cc1Cl
- Activity [4]: Active

Structure (SMILES): COc1ccc2[nH]cc(CCNC(C)=O)c2c1Cl
- Activity [4]: Active
